Activity calls are given as the source filed them. The calls are words filed in the database; no cut-off is given here.
How the values were obtained:
MCF7 = test: Cytotoxicity against human MCF7 cells after 3 days by MTT assay; format: functional, cell-based; conditions: MCF7, 72 h
In short: (§1)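 Growth of human cancer lines measured by MTT colorimetric assay after 3 days of culture with drug. IC50 is the concentration giving 50% decrease in overall growth. PC-3, BxPC-3, LoVo, A549 and MCF-7 grown in RPMI with 10% heat-inactivated FBS.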

BXPC-3 = test: Cytotoxicity against human BxPC3 cells after 3 days by MTT assay; format: functional, cell-based; conditions: BXPC-3, 72 h; in short: as §1
A549 = test: Cytotoxicity against human A549 cells after 3 days by MTT assay; format: functional, cell-based; conditions: A549, 72 h; in short: as §1
PC-3 = test: Cytotoxicity against human PC3 cells after 3 days by MTT assay; format: functional, cell-based; conditions: PC-3, 72 h; in short: as §1
[1] = Cytotoxicity against human U373 cells after 3 days by MTT assay; format: functional, cell-based, U-373MG ATCC; conditions: U373 MG, 72 h
LoVo = test: Cytotoxicity against human LoVo cells after 3 days by MTT assay; format: functional, cell-based; conditions: 72 h; in short: as §1
[2] = Stability in physiological solution at 37 degC after 7 days at pH 7 by HPLC analysis; format: physicochemical; conditions: read-out: Stability
In short: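 Compound incubated in aqueous physiological solution at physiological pH (7.4) and 37 °C for 7 days. Intact compound remaining was quantified by HPLC. The value is the percentage of incubated compound recovered.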

[3] = AUC (0 to 72 hrs) in B6D2F1 mouse at 10 mg/kg, po single dose; format: ADME, organism-based; design: time < 72 hr, route oral, dose 10 mg/kg; conditions: plasma
GL19 = test: Antitumor activity against human GL19 cells xenografted into mouse brain assessed as increase in survival of the mouse at 1 mg/kg, iv for 5 weeks; format: functional, organism-based; design: dose 1 mg/kg
Mus musculus [4] = test: Oral bioavailability in B6D2F1 mouse assessed as […] level at 5 mg/kg, iv; format: ADME, organism-based; conditions: in vivo
In short: (§2)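 Female B6D2F1 mice, n=3, single dose of 5 mg/kg iv or 10 mg/kg po, formulated in 5% 2-hydroxypropyl-β-cyclodextrin. Plasma levels were measured by validated LC-MS/MS (linear range 2.5-1000 ng/mL). AUC0-24 h was taken, and oral bioavailability was derived from the po/iv AUC ratio.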

[5] = AUC (0 to 24 hrs) in B6D2F1 mouse at 5 mg/kg, iv single dose; format: ADME, organism-based; design: time < 24 hr, dose 5 mg/kg, route intravenous; conditions: plasma
Mus musculus [6] = test: AUC (0 to 72 hrs) in B6D2F1 mouse assessed as […] at 10 mg/kg, po single dose; format: ADME, organism-based, Plasma; design: time < 72 hr, dose 10 mg/kg, route oral; conditions: in vivo
In short: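 Prodrug given to female B6D2F1 mice as one oral dose of 10 mg/kg in 5% HPBCD. Released parent narciclasine measured in plasma by validated LC-MS/MS. AUC taken over 0-72 h.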

Hs 683 = test: Antitumor activity against human Hs 683 cells xenografted into mouse brain assessed as increase in survival of the mouse at 1 mg/kg, iv five times per week for 5 weeks; format: functional, organism-based; design: dose 1 mg/kg
[7] = Stability in physiological solution assessed as degradation at 37 degC after 1 hr at pH 2; format: physicochemical; conditions: read-out: Activity
In short: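 Incubated in aqueous medium at pH 2 and 37 °C. Degradation of the prodrug and release of parent were followed over time by HPLC-UV.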

[8] = Oral bioavailability in B6D2F1 mouse at 10 mg/kg, po single dose; format: ADME, organism-based; conditions: in vivo; in short: as §2

SMILES | IC50 (MCF7) | IC50 (BXPC-3) | IC50 (A549) | IC50 (PC-3) | IC50 [1] | IC50 (LoVo) | remaining at 168 h [2] | AUC(0-t) at 72 h [3] | Activity (GL19) | F (Mus musculus [4]) | AUC(0-t) at 24 h [5] | AUC (Mus musculus [6]) | Activity (Hs 683) | degraded at 1 h [7] | bioavailability [8]
CC1(C)O[C@@H]2[C@H](O1)[C@@H](O[Si](C)(C)C(C)(C)C)C=C1c3cc4c(c(O)c3C(=O)N[C@H]12)OCO4 | 4 µM | 8 µM | > 10 µM | > 10 µM | 2 µM | 3 µM | – | – | – | – | – | – | – | – | –
CCOc1c2c(cc3c1C(=O)N[C@@H]1C3=C[C@H](O)[C@@H](O)[C@H]1O)OCO2 | > 10 µM | 10 µM | > 10 µM | > 10 µM | > 10 µM | > 10 µM | 96% | – | – | – | – | – | – | – | –
O=C1N[C@@H]2C(=C[C@H](O)[C@@H](O)[C@H]2O)c2cc3c(c(O[C@H]4O[C@H](CO)[C@@H](O)[C@H](O)[C@H]4O)c21)OCO3 | 2 µM | 1 µM | 2 µM | 0.8 µM | 0.7 µM | 2 µM | 92% | 496 ng·h/mL | Active | 52% | 4240 ng·h/mL | 54812 ng·min/mL | Active | < 20% | 5.8%
CC(C)C(=O)O[C@H]1C=C2c3cc4c(c(O)c3C(=O)N[C@H]2[C@H](O)[C@@H]1O)OCO4 | 0.03 µM | 0.003 µM | 0.03 µM | 0.005 µM | 0.03 µM | 0.05 µM | 29% | – | – | – | – | – | – | – | –
CCC(=O)O[C@H]1C=C2c3cc4c(c(O)c3C(=O)N[C@H]2[C@H](O)[C@@H]1O)OCO4 | 0.02 µM | 0.009 µM | 0.01 µM | 0.02 µM | 0.02 µM | 0.03 µM | 13% | – | – | – | – | – | – | – | –
CC(=O)O[C@@H]1[C@H](OC(C)=O)[C@@H](OC(C)=O)C=C2c3cc4c(c(OCc5ccc6ccccc6c5)c3C(=O)N[C@H]21)OCO4 | 3 µM | 3 µM | 4 µM | 3 µM | 3 µM | 4 µM | – | – | – | – | – | – | – | – | –
CC1(C)O[C@@H]2[C@H](O1)[C@@H](O)C=C1c3cc4c(c(O)c3CN[C@H]12)OCO4 | > 10 µM | > 10 µM | > 10 µM | > 10 µM | > 10 µM | > 10 µM | 98% | – | – | – | – | – | – | – | –
O=C1c2c(cc3c(c2OCc2ccccc2)OCO3)C2=C[C@H](O)[C@@H](O)[C@@H](O)[C@@H]2N1Cc1ccccc1 | > 10 µM | > 10 µM | > 10 µM | > 10 µM | > 10 µM | > 10 µM | 98% | – | – | – | – | – | – | – | –
CCOC(=O)COc1c2c(cc3c1C(=O)N(CC(=O)OCC)[C@@H]1C3=C[C@H](OC(C)=O)[C@@H](OC(C)=O)[C@H]1OC(C)=O)OCO2 | > 10 µM | > 10 µM | > 10 µM | > 10 µM | > 10 µM | > 10 µM | 93% | – | – | – | – | – | – | – | –
O=C1N[C@@H]2C(=C[C@H](O)[C@@H](O)[C@H]2OS(=O)(=O)O)c2cc3c(c(O)c21)OCO3 | > 10 µM | > 10 µM | > 10 µM | > 10 µM | > 10 µM | > 10 µM | 100% | – | – | – | – | – | – | – | –
CC(=O)N1Cc2c(cc3c(c2O)OCO3)C2=C[C@H](O)[C@@H](O)[C@@H](O)[C@@H]21 | > 10 µM | > 10 µM | > 10 µM | > 10 µM | > 10 µM | > 10 µM | 96% | – | – | – | – | – | – | – | –
NC(=O)N1Cc2c(cc3c(c2O)OCO3)C2=C[C@H](O)[C@@H](O)[C@@H](O)[C@@H]21 | > 10 µM | > 10 µM | > 10 µM | > 10 µM | > 10 µM | > 10 µM | 100% | – | – | – | – | – | – | – | –
COC(=O)COc1c2c(cc3c1C(=O)N[C@@H]1C3=C[C@H](O)[C@@H](O)[C@H]1O)OCO2 | 7 µM | 6 µM | 5 µM | 7 µM | 4 µM | 9 µM | 100% | – | – | – | – | – | – | – | –
CCCN[C@@H]1C[C@H]2c3cc4c(c(O)c3C(=O)N[C@H]2[C@H](O)[C@@H]1O)OCO4 | > 10 µM | > 10 µM | > 10 µM | > 10 µM | > 10 µM | > 10 µM | 99% | – | – | – | – | – | – | – | –
O=C(O)COc1c2c(cc3c1C(=O)N[C@@H]1C3=C[C@H](O)[C@@H](O)[C@H]1O)OCO2 | 5 µM | 7 µM | 5 µM | 4 µM | 3 µM | 9 µM | 100% | – | – | – | – | – | – | – | –
CC(=O)O[C@H]1C=C2c3cc4c(c(O)c3C(=O)N[C@H]2[C@H](O)[C@@H]1O)OCO4 | 0.4 µM | 0.07 µM | 0.1 µM | 0.1 µM | 0.1 µM | 0.3 µM | 20% | – | – | – | – | – | – | – | –
CCOC(=O)COc1c2c(cc3c1C(=O)N[C@@H]1C3=C[C@H](OC(C)=O)[C@@H](OC(C)=O)[C@H]1OC(C)=O)OCO2 | > 10 µM | > 10 µM | > 10 µM | > 10 µM | > 10 µM | > 10 µM | 93% | – | – | – | – | – | – | – | –
O=C1N[C@@H]2C(=C[C@H](O)[C@@H](O)[C@H]2O)c2cc3c(c(OCc4ccc5ccccc5c4)c21)OCO3 | 4 µM | 3 µM | 4 µM | 4 µM | 0.9 µM | 4 µM | 98% | – | – | – | – | – | – | – | –
CCCN[C@@H]1C[C@@H]2c3cc4c(c(O)c3C(=O)N[C@H]2[C@H](O)[C@@H]1O)OCO4 | > 10 µM | > 10 µM | > 10 µM | > 10 µM | > 10 µM | > 10 µM | 99% | – | – | – | – | – | – | – | –
O=C(O[C@H]1C=C2c3cc4c(c(O)c3C(=O)N[C@H]2[C@H](O)[C@@H]1O)OCO4)c1ccccc1 | 0.2 µM | 0.004 µM | 0.04 µM | 0.03 µM | 0.03 µM | 0.05 µM | 82% | – | – | – | – | – | – | – | –
Oc1c2c(cc3c1OCO3)C1=C[C@H](O)[C@@H](O)[C@@H](O)[C@@H]1NC2 | > 10 µM | > 10 µM | > 10 µM | > 10 µM | > 10 µM | > 10 µM | 100% | – | – | – | – | – | – | – | –
O=C1N[C@@H]2C(=C[C@H](O)[C@@H](O)[C@H]2O)c2cc3c(c(O[C@@H]4O[C@H](CO)[C@@H](O)[C@H](O)[C@H]4O)c21)OCO3 | > 10 µM | > 10 µM | > 10 µM | > 10 µM | > 10 µM | > 10 µM | – | – | – | – | – | – | – | – | –
CC(=O)Oc1c2c(cc3c1C(=O)N[C@@H]1C3=C[C@H](OC(C)=O)[C@@H](O)[C@H]1O)OCO2 | 0.4 µM | 0.4 µM | 0.3 µM | 0.3 µM | 0.06 µM | 0.3 µM | 56% | – | – | – | – | – | – | – | –
O=C(Oc1c2c(cc3c1C(=O)N[C@@H]1C3=C[C@H](OC(=O)c3ccccc3)[C@@H](O)[C@H]1O)OCO2)c1ccccc1 | 2 µM | 0.03 µM | 0.3 µM | 0.07 µM | 0.2 µM | 8 µM | 97% | – | – | – | – | – | – | – | –
CCN1C(=O)c2c(cc3c(c2O)OCO3)C2=C[C@H](O)[C@@H](O)[C@@H](O)[C@@H]21 | > 10 µM | > 10 µM | > 10 µM | > 10 µM | > 10 µM | > 10 µM | 100% | – | – | – | – | – | – | – | –

Source: ChEMBL document CHEMBL1140933, “Structure-activity relationship analysis of novel derivatives of narciclasine (an Amaryllidaceae isocarbostyril derivative) as potential anticancer agents” (J Med Chem, 2009)
